The list is not random: actives were taken first. Their share in the collection is about 3.5%.
FLuc stim CS: firefly luciferase counter-screen for stimulation assays. P08659. ATPlite luciferase biochemical, luminescence, 10 min; 0 = ATP-free wells, 1 = DMSO control. activation factor at 10 µM. 200,000 tested, under 10 active. AID 1027;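 active = luciferase activation factor, scaled between plate controls, of at least 2 with compound at 10 µM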
Target sequence (P08659 whole entry, looked up): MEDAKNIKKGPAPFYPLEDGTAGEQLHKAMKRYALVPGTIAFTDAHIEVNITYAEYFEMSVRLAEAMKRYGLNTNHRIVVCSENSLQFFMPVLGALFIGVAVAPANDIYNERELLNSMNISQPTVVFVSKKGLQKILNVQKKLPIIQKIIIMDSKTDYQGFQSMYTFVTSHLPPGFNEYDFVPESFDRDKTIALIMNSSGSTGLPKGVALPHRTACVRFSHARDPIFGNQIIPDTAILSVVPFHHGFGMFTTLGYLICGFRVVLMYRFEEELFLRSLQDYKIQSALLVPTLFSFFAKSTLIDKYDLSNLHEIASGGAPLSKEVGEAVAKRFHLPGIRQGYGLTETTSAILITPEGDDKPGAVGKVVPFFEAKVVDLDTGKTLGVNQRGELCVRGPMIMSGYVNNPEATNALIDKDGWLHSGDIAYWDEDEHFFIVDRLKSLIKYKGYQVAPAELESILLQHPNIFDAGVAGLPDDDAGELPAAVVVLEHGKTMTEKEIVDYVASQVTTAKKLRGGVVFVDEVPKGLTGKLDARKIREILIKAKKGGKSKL
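Assay system: Luciferase/luciferin detection reagent, cell-free biochemical luciferase assay / Read-out: luciferase activation / Benchmarks: No-ATP low control, compound-free enzyme-plus-ATP high control / Medium: PBS buffer for ATP / Detection: luminescence measurement of luciferase light output / Schedule: 10 min at ambient temperature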
NF-kB expr up: raises NF-kB expression in human neuronal cells | NF-kB reporter expression; hits give high values | fold change at 12.5 µM | hit rate 1.6% among 190,000; in the data active = fold change above about 3.3
APP 5'UTR act: APP 5'UTR luciferase reporter activation | activation, % at 2 µM | hit rate 1% among 190,000 | SH-SY5Y APP 5'UTR luciferase reporter, luminescence; zero percent = DMSO vehicle wells;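 active = activation above a set limit, based on mean plus 3 SD of controls, cut at about 140% in these data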
STAT1 activator: activators of IFN-gamma induced STAT1 signaling | NIH 3T3 STAT1-luciferase reporter, luminescence; 100% = IFN-gamma alone, no compound | activation (% of control), % at 5.5 µM | hit rate 2.6% among 200,000;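 active = activation above the screen-wide mean activation plus 3 SD, cut at about 130% in these data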;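 note: raw ratio to IFN-gamma control signal so 100% means no change and 0% no light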
FLuc inh counter: counter-screen for luciferase assay inhibitors: firefly luciferase inhibition; hit rate 1.5% among 200,000; inhibition, % at 10 µM; AID 1006; P08659; ATPLite firefly luciferase biochemical luminescence, 10 min;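 active = inhibition above about 50% when tested at 10 µM, limit read from the data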
Pf gamet viab: kills late stage P. falciparum gametocytes | hit rate 0.065% among 150,000 | inhibition, % at 10.9 µM | P. falciparum stage V gametocytes, ATP luminescence, 24 h;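 active = inhibition above the mean plus 3 SD of compounds within the control limits, set per campaign, cut at about 38% in these data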;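 note: 0% = DMSO wells and 100% = medium only without gametocytes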
STAT1 act conf: confirmation of STAT1 signaling activators; shares compounds with STAT1 activator; NIH 3T3 STAT1-luciferase reporter, IFN-gamma potentiation, luminescence; 100% = IFN-gamma EC80 alone, no compound; activation (% of control), % at 5.7 µM; hit rate 97% among 1,200; AID 1262;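 active = activation above a set limit carried over from the earlier primary STAT1 screen, cut at about 140% in these data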;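 note: simple ratio to median IFN-gamma plus DMSO wells so 0% means no light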
NFkB act: NF-kappaB activation in STAT1 activator counter-screen. hit rate 43% among 1,200. shares compounds with STAT1 activator. activation (% of control), % at 5.7 µM. HEK293T NF-kB luciferase reporter, TNF-alpha stimulated, luminescence; 100% = TNF-alpha with vehicle only;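 active = activation above the mean of solvent-only control wells plus 3 SD, set per campaign, cut at about 130% in these data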;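 note: TNF-alpha given at a submaximal dose yielding about 80% of full reporter signal; values are well signal over median control so 100% means no change and 0% no light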
STAT3 act 2: activates human STAT3, counter-screen to STAT1 activators; activation (% of control), % at 5.7 µM; shares compounds with STAT1 activator; U3A cells STAT3-luciferase reporter, IL-6, luminescence; cells lack STAT1; 100 = IL-6 alone, no compound effect; hit rate 46% among 1,200;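 active = activation above the solvent-only control well mean plus 3 SD, set per plate batch, cut at about 110% in these data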;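 note: 0% = no luminescence and 100% = median IL-6 plus DMSO wells; higher means more STAT3 reporter activation so hits are non-selective activators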
Numbers without * were called inactive; . = not tested or not shown.

SMILES	FLuc stim CS	NF-kB expr up	APP 5'UTR act	STAT1 activator	FLuc inh counter	Pf gamet viab	STAT1 act conf	NFkB act	STAT3 act 2
Cc1c(Nc2cc(Cl)c3nonc3c2[N+](=O)[O-])c(=O)n(-c2ccccc2)n1C	1.1	0.17	-95.3	376.0*	-8.0	.	159.3*	112.6	103.0
Cc1cc(N=NC(=O)c2ccccc2O)c2ccccc2c1O	0.5	1.51	23.0	115.7	48.7	-3.5	.	.	.
Cc1c(C(=O)NCC2CCCO2)oc2ccc3c(c12)C(=O)CC(C)(C)O3 (stereo unspecified)	0.3	3.44*	156.5*	155.2*	67.0*	.	209.4*	121.8	126.5*
Brc1ccc(-n2cc(-c3ccccc3)c3c(NN4CCOCC4)ncnc32)cc1	1.1	0.59	4.7	100.2	-10.2	16.5	.	.	.
Cc1cc(/C=C2/NC(=O)NC2=O)c(C)n1-c1ccncc1	1	0.85	9.5	112.1	4.6	23.5	.	.	.
Cc1ccc(NC(=O)COc2ccccc2C=O)cc1Cl	0.8	6.84*	153.5*	200.4*	20.6	20.1	209.1*	136.7*	109.3
c1ccc(-c2nc3c(ccc4ccccc43)[nH]2)nc1	0.6	3.72*	111.0	172.9*	40.7	.	186.7*	119.5	129.6*
CCOCC(=O)Nc1nc2ccc(OC)cc2s1	0.7	3.27	72.6	125.8	31.7	9.4	.	.	.
COc1ccc(C(C#N)N2N=C(c3ccccc3)CC2c2ccccc2)cc1OC (stereo unspecified)	1	1.81	54.9	112.3	-3.2	2.7	.	.	.
COc1cc(-c2nnc(SCC(=O)/C(C#N)=C(\C)N)o2)cc(OC)c1OC	1.1	0.41	8.0	97.3	-11.2	.	.	.	.
CC#CCN1c2ccccc2[C@]23C[C@@H](C(=O)OC)N(C(=O)NC4CCCCC4)C2=NC(C(=O)OC)=C(C(=O)OC)[C@H]13	.	.	.	.	.	13.4	.	.	.
CCOC(=O)c1sc2nc(CN3CCN(c4cccc(C(F)(F)F)c4)CC3)[nH]c(=O)c2c1C	1	1.19	-9.5	91.8	-3.3	11.7	.	.	.
Nc1ccc2oc(-c3ccccc3Cl)nc2c1	0.3	2.4	9.6	151.4*	74.6*	2.7	202.8*	103.3	90.2
CCN(/C=N/c1sc2c(c1C#N)CCCCC2)CC	0.9	4.25*	116.6	158.0*	14.6	9.2	182.2*	135.1*	124.9*
CCOC(=O)c1c(C)[nH]c(C(=O)CSc2ccccc2)c1C	0.7	3.64*	160.3*	153.7*	33.9	.	233.7*	112.7	97.5
Cc1ccc(NC(=O)CSc2nsc(SCC(=O)Nc3ccc(C)cc3C)c2C#N)c(C)c1	1.1	1.06	-2.3	100.4	-10.6	.	.	.	.
CCCc1ccc(-c2ccc(-c3noc(-c4ccncc4)n3)cc2)nc1	.	.	.	.	.	18.3	.	.	.
COc1ccc2nc(NC(=O)Nc3ccccc3)sc2c1	0.3	9.05*	189.2*	205.2*	70.2*	.	280.5*	116.7	98.4
Cc1cc(C)nc(NC(=O)Nc2ccc3c(c2)OCO3)c1	0.5	3.02	227.6*	155.8*	47.1	2.2	203.8*	128.0	99.4
Cc1nn(Cc2ccccc2Cl)c(Cl)c1C(=O)NCCc1ccccc1	0.8	3.49*	.	172.8*	22.3	4.9	193.3*	119.9	140.9*
O=C(O)c1ccc(/C=N/Nc2ccc(C(F)(F)F)cn2)cc1	1	3.93*	138.4*	154.8*	3.1	-21.4	210.1*	129.1	124.3*
CN(C)S(=O)(=O)c1ccc2nc(NC(=O)c3cccs3)sc2c1	0.4	3.51*	128.7	153.1*	63.6*	.	178.7*	115.2	116.9*
Nc1ccc(-c2nc3ccc(-c4nc5ccccc5o4)cc3[nH]2)cc1	1	1.29	40.7	120.6	-3.5	1.1	.	.	.
O=C(O)c1ccc(N/N=C/c2ccc(-c3ccccc3)cc2)cc1	0.9	10.2*	185.7*	220.5*	14.1	-38.1	320.6*	162.0*	105.6
C/C(=N\NC(=O)c1cccs1)C(C)(C)C	1	1.95	88.7	158.5*	2.5	.	116.7	110.0	113.0*
SMILES	FLuc stim CS	NF-kB expr up	APP 5'UTR act	STAT1 activator	FLuc inh counter	Pf gamet viab	STAT1 act conf	NFkB act	STAT3 act 2
COc1cc(SC)ccc1C(=O)Nc1ccc(Br)cn1	.	.	.	.	.	8.9	.	.	.
CCNc1nc(N)nc(-c2cc(Cl)ccc2O)n1	0.4	6.84*	214.7*	196.2*	62.8*	.	288.0*	145.2*	166.7*
O=C(NCc1ccc(Cl)cc1)c1ccc(OCC2CCCO2)cc1 (stereo unspecified)	1.1	1.2	13.7	102.8	-9.2	-8.9	.	.	.
CC(=O)Nc1ccc(OS(=O)(=O)c2ccc([N+](=O)[O-])cc2)cc1	1	1	-24.7	83.3	0.7	-18.4	.	.	.
CC(=O)Nc1nc2ccc(-c3nc4ccccc4o3)cc2s1	0.8	5.47*	41.4	166.6*	19.8	.	199.5*	135.5*	115.1*
Clc1ccc(OCc2cn3cccnc3n2)c2ncccc12	1	1.29	17.7	124.4	4.0	-2.4	.	.	.
CCOC(=O)c1ccccc1N/C=C/C(=O)c1ccccc1	.	.	12.8	116.2	.	.	.	.	.
COCCNc1nc(-c2cc3ccccc3o2)cs1	0.4	8.13*	180.5*	194.2*	62.3*	0.3	230.1*	125.5	104.8
O=Cc1ccc(OCC(=O)NC(=O)NC2CCCCC2)cc1	1	1.36	-1.2	103.5	-1.9	.	.	.	.
O=C(Nc1ccc2sccc2c1)c1ccc(Cl)s1	0.7	7.66*	206.0*	192.4*	30.0	.	275.0*	138.3*	113.1*
CCc1nnc(NC(=O)Nc2ccccc2OC)s1	1	1.9	53.3	120.0	-2.6	-10.8	.	.	.
CCCCNC(=O)CSc1nc2ccc(N3CCOCC3)cc2c(=O)n1Cc1ccc(OC)cc1	1	1.7	15.7	157.6*	-0.1	-29.5	147.7*	119.0	116.9*
COc1ccc(C2=NN(C(C#N)c3ccc(OC)cc3)C(c3ccccc3)C2)cc1 (stereo unspecified)	1	5.98*	108.7	171.5*	-2.5	-3.3	127.5	128.6	99.8
CCCCNc1nc(N)nc(-c2cc(Cl)ccc2O)n1	0.8	1.61	155.2*	178.2*	21.4	-21.6	229.6*	145.4*	153.6*
Cc1ccc(NC(=O)c2noc3c2CCCCC3)cc1	0.7	8.1*	140.0*	155.6*	31.6	.	243.0*	135.8*	104.8
O=C(Nc1nc2c(s1)CCCC2)c1ccc2ncsc2c1	0.4	3	160.1*	181.5*	59.0*	.	270.5*	138.8*	111.1*
COc1ccccc1C(=O)COC(=O)c1ccc(N(C)C)cc1	0.6	1.04	141.7*	173.6*	36.0	5.2	174.8*	134.3*	132.0*
